These results are taken from paper PMC7839511 (Antiviral Research, 2021).

Format in all cases: biochemical
For one assay, the target named is Human Cathepsin L (Homo sapiens, UniProt P07711). The assay is described as follows: Human cathepsin L assay. To be noted: FRET Cathepsin L IC50, 10 pM human cathepsin L, 2 μM Z-FR-AMC, pH 5.5. The method, boiled down:
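Human enzyme, 10 pM final, preincubated 30 min with test compound at ambient temperature in 20 mM sodium acetate, 1 mM EDTA, 0.005% Brij-35, 5 mM DTT, pH5.5. Started with 2 μM Z-FR-AMC (final). Fluorescence (355/460 excitation/emission) read at 2-min intervals over 30 min. IC50 from four-parameter curve fit.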

Assay [1] concerns the target rhinovirus HRV3C protease (Human rhinovirus 14, UniProt P03303). The assay is described as follows: 3CLpro and HRV3C duplex SAMDI-MS assay, HRV3C readout. The procedure, abridged: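 Enzymes preincubated 30 min with test compound. Biotinylated cognate peptides added (10 µM each, final). Reaction ran 30 min, then formic acid quench and bicarbonate neutralisation. Captured on SAMDI chips for 1 h; product conversion AUCprod/(AUCInt Stnd + AUCprod).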

The target in the next assay is SARS-CoV-2 3CLpro (Severe acute respiratory syndrome coronavirus 2, UniProt P0DTD1). To be noted: duplex SAMDI-MS assay.

Human Cathepsin L, sequence (P07711 114-333): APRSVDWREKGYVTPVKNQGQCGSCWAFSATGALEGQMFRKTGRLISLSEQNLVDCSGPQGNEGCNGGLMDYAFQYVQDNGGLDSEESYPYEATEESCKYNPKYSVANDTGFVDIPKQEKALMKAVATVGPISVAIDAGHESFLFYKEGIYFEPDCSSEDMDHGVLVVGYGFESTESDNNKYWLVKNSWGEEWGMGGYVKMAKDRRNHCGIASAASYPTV
rhinovirus HRV3C protease, sequence (P03303 1538-1719 limits assumed): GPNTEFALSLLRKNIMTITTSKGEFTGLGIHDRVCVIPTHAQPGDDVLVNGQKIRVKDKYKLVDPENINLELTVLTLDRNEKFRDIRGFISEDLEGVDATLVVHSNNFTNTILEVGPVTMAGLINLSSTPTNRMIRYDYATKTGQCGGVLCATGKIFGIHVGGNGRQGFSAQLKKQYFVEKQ

For the compound `CC(C)(C)NC(=O)N[C@H](C(=O)N1C[C@H]2[C@@H]([C@H]1C(=O)NC(CC1CCC1)C(=O)C(N)=O)C2(C)C)C(C)(C)C` (some centres unmarked) [Boceprevir], the IC50 at Human Cathepsin L is 2300 nM; in assay [1] it was over 100000 nM.
Turning to `CCOC(=O)/C=C/[C@H](C[C@@H]1CCNC1=O)NC(=O)[C@@H](CC(=O)[C@@H](NC(=O)c1cc(C)on1)C(C)C)Cc1ccc(F)cc1` [Rupintrivir], the “inhibition of 3CLpro (in words)” value on SARS-CoV-2 3CLpro was “no observed inhibition”. Moreover, the figures for the IC50 (on Human Cathepsin L; in assay [1]) were 4400 nM and 1.04 nM, respectively.
